From ChEMBL document CHEMBL1145694, “In vitro evaluation of antifungal properties of 8.O.4'-neolignans” (1997)
Converted amounts (≈) assume the structure as drawn. The source made the active and inactive calls. The calls are words filed in the database; no cut-off is given here.

What was measured:
Aspergillus niger = assay: Antifungal activity against Aspergillus niger ATCC 9029 up to 250 ug/mL by agar dilution method; type: functional, organism-based
Outline: (§1)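 Agar dilution in Saboureaud-chloramphenicol agar wells. Test agents from DMSO stocks were serially diluted twofold to final 0.10–250 µg/mL, with DMSO ≤2% final. Each well got 5 µL of yeast cell or spore suspension (spores at 10⁶ CFU/mL). Ketoconazole and amphotericin B served as positive controls, with a drug-free blank. Plates were held at 30 °C for 24, 48 or 72 h, set by control growth. MIC = lowest concentration with no visible growth.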

Cryptococcus neoformans = assay: Antifungal activity against Cryptococcus neoformans ATCC 32264 up to 250 ug/mL by agar dilution method; type: functional, organism-based; outline: as §1
[1] = tested on: Trichophyton mentagrophytes; assay: Antifungal activity against Trichophyton mentagrophytes ATCC 9972 after 15 days by agar dilution method; type: functional; conditions: ATCC 9972, 360 h
Outline: (§2)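 Dermatophytes were kept on Saboureaud dextrose agar slopes and subcultured every 15 days. Spore suspensions were set to 10⁶ CFU/mL, and 5 µL went into Saboureaud-chloramphenicol agar wells. Wells held twofold dilutions from DMSO stocks, final 0.10–250 µg/mL, DMSO ≤2%. Ketoconazole and amphotericin B were positive controls, with a drug-free blank. Incubation was at 30 °C for up to 15 days. MIC = lowest concentration with no visible growth.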

Nannizzia gypsea = assay: Antifungal activity against Microsporum gypseum C115 after 15 days by agar dilution method; type: functional; conditions: 360 h; outline: as §2
Microsporum canis = assay: Antifungal activity against Microsporum canis C112 after 15 days by agar dilution method; type: functional; conditions: 360 h; outline: as §2
Saccharomyces cerevisiae = assay: Antifungal activity against Saccharomyces cerevisiae ATCC 9763 up to 250 ug/mL by agar dilution method; type: functional, organism-based; outline: as §1
Epidermophyton floccosum = assay: Antifungal activity against Epidermophyton floccosum C114 after 15 days by agar dilution method; type: functional; conditions: 360 h; outline: as §2
Aspergillus fumigatus = assay: Antifungal activity against Aspergillus fumigatus ATCC 26934 up to 250 ug/mL by agar dilution method; type: functional, organism-based; outline: as §1
Aspergillus flavus = assay: Antifungal activity against Aspergillus flavus ATCC 9170 up to 250 ug/mL by agar dilution method; type: functional, organism-based; outline: as §1
Trichophyton rubrum = assay: Antifungal activity against Trichophyton rubrum C113 after 15 days by agar dilution method; type: functional; conditions: 360 h; outline: as §2
Candida albicans = assay: Antifungal activity against Candida albicans ATCC 10231 up to 250 ug/mL by agar dilution method; type: functional, organism-based; outline: as §1

C=CCc1cc(OC)c(O[C@@H](C)[C@@H](O)c2ccc3c(c2)OCO3)c(OC)c1 (racemic)
Activity (Aspergillus niger): inactive | Activity (Cryptococcus neoformans): inactive | MIC [1]: 200 µg/mL (≈ 537 µM) | MIC (Nannizzia gypsea): 40 µg/mL (≈ 107 µM) | MIC (Microsporum canis): 80 µg/mL (≈ 215 µM) | Activity (Saccharomyces cerevisiae): inactive | MIC (Epidermophyton floccosum): 15 µg/mL (≈ 40.3 µM) | Activity (Aspergillus fumigatus): inactive | Activity (Aspergillus flavus): inactive | MIC (Trichophyton rubrum): 20 µg/mL (≈ 53.7 µM) | Activity (Candida albicans): inactive

C=CCc1ccc(O[C@H](C)[C@@H](O)c2ccc(OC)c(OC)c2)c(OC)c1 (racemic)
Activity (Aspergillus niger): inactive | Activity (Cryptococcus neoformans): inactive | MIC [1]: > 250 µg/mL | MIC (Nannizzia gypsea): > 250 µg/mL | MIC (Microsporum canis): 250 µg/mL (≈ 697 µM) | Activity (Saccharomyces cerevisiae): inactive | MIC (Epidermophyton floccosum): 15 µg/mL (≈ 41.8 µM) | Activity (Aspergillus fumigatus): inactive | Activity (Aspergillus flavus): inactive | MIC (Trichophyton rubrum): 250 µg/mL (≈ 697 µM) | Activity (Candida albicans): inactive

C/C=C/c1ccc(O[C@H](C)[C@@H](O)c2cc(OC)c(OC)c(OC)c2)c(OC)c1 (racemic)
Activity (Aspergillus niger): inactive | Activity (Cryptococcus neoformans): inactive | MIC [1]: 80 µg/mL (≈ 206 µM) | MIC (Nannizzia gypsea): 60 µg/mL (≈ 154 µM) | MIC (Microsporum canis): 60 µg/mL (≈ 154 µM) | Activity (Saccharomyces cerevisiae): inactive | MIC (Epidermophyton floccosum): 25 µg/mL (≈ 64.4 µM) | Activity (Aspergillus fumigatus): inactive | Activity (Aspergillus flavus): inactive | MIC (Trichophyton rubrum): 50 µg/mL (≈ 129 µM) | Activity (Candida albicans): inactive

C/C=C/c1ccc(O[C@@H](C)[C@@H](O)c2cc(OC)c(OC)c(OC)c2)c(OC)c1 (racemic)
Activity (Aspergillus niger): inactive | Activity (Cryptococcus neoformans): inactive | MIC [1]: > 250 µg/mL | MIC (Nannizzia gypsea): > 250 µg/mL | MIC (Microsporum canis): > 250 µg/mL | Activity (Saccharomyces cerevisiae): inactive | MIC (Epidermophyton floccosum): 50 µg/mL (≈ 129 µM) | Activity (Aspergillus fumigatus): inactive | Activity (Aspergillus flavus): inactive | MIC (Trichophyton rubrum): 125 µg/mL (≈ 322 µM) | Activity (Candida albicans): inactive

C=CCc1cc(OC)c(O[C@@H](C)[C@@H](O)c2ccc(OC)c(OC)c2)c(OC)c1 (racemic)
Activity (Aspergillus niger): inactive | Activity (Cryptococcus neoformans): inactive | MIC [1]: 150 µg/mL (≈ 386 µM) | MIC (Nannizzia gypsea): 150 µg/mL (≈ 386 µM) | MIC (Microsporum canis): 40 µg/mL (≈ 103 µM) | Activity (Saccharomyces cerevisiae): inactive | MIC (Epidermophyton floccosum): 60 µg/mL (≈ 154 µM) | Activity (Aspergillus fumigatus): inactive | Activity (Aspergillus flavus): inactive | MIC (Trichophyton rubrum): 40 µg/mL (≈ 103 µM) | Activity (Candida albicans): inactive

C=CCc1cc(OC)c(OC(C)C(=O)c2ccc3c(c2)OCO3)c(OC)c1 (racemic)
Activity (Aspergillus niger): inactive | Activity (Cryptococcus neoformans): inactive | MIC [1]: > 250 µg/mL | MIC (Nannizzia gypsea): 250 µg/mL (≈ 675 µM) | MIC (Microsporum canis): > 250 µg/mL | Activity (Saccharomyces cerevisiae): inactive | MIC (Epidermophyton floccosum): > 250 µg/mL | Activity (Aspergillus fumigatus): inactive | Activity (Aspergillus flavus): inactive | MIC (Trichophyton rubrum): > 250 µg/mL | Activity (Candida albicans): inactive

C=CCc1cc(OC)c(O[C@H](C)[C@@H](O)c2cc(OC)c(OC)c(OC)c2)c(OC)c1 (racemic) [RHAPHIDECURSINOL B]
Activity (Aspergillus niger): inactive | Activity (Cryptococcus neoformans): inactive | MIC [1]: 50 µg/mL (≈ 119 µM) | MIC (Nannizzia gypsea): 150 µg/mL (≈ 358 µM) | MIC (Microsporum canis): 50 µg/mL (≈ 119 µM) | Activity (Saccharomyces cerevisiae): inactive | MIC (Epidermophyton floccosum): 50 µg/mL (≈ 119 µM) | Activity (Aspergillus fumigatus): inactive | Activity (Aspergillus flavus): inactive | MIC (Trichophyton rubrum): 25 µg/mL (≈ 59.7 µM) | Activity (Candida albicans): inactive

C/C=C/c1ccc(O[C@@H](C)[C@@H](O)c2ccc(OC)c(OC)c2)c(OC)c1 (racemic) [VIROLIN]
Activity (Aspergillus niger): inactive | Activity (Cryptococcus neoformans): inactive | MIC [1]: > 250 µg/mL | MIC (Nannizzia gypsea): > 250 µg/mL | MIC (Microsporum canis): 50 µg/mL (≈ 139 µM) | Activity (Saccharomyces cerevisiae): inactive | MIC (Epidermophyton floccosum): 100 µg/mL (≈ 279 µM) | Activity (Aspergillus fumigatus): inactive | Activity (Aspergillus flavus): inactive | MIC (Trichophyton rubrum): > 250 µg/mL | Activity (Candida albicans): inactive

C[C@@H]1[C@H](O)[C@@H](C)/C=C/C=C/C=C/C=C/C=C/C=C/C=C/[C@H](O[C@@H]2O[C@H](C)[C@@H](O)[C@H](N)[C@@H]2O)C[C@@H]2O[C@](O)(C[C@@H](O)C[C@@H](O)[C@H](O)CC[C@@H](O)C[C@@H](O)CC(=O)O[C@H]1C)C[C@H](O)[C@H]2C(=O)O [AMPHOTERICIN B]
MIC (Epidermophyton floccosum): 0.3 µg/mL (≈ 0.325 µM)

CC(=O)N1CCN(c2ccc(OCC3COC(Cn4ccnc4)(c4ccc(Cl)cc4Cl)O3)cc2)CC1 (stereo not given) [KETOCONAZOLE]
MIC (Epidermophyton floccosum): 15 µg/mL (≈ 28.2 µM)
